Measured values reported in ChEMBL document CHEMBL1138040, “Activation of murine RNase L by isopolar 2'-phosphonate analogues of 2',5' oligoadenylates” (J Med Chem, 2006).

Legend:
[1] = biological target: T1, 2-5A-dependent ribonuclease (Mus musculus, UniProt Q05921); assay: Binding to mouse RNase L assessed as displacement of pA4-[32P]pCp
T1 sequence (Q05921 whole entry): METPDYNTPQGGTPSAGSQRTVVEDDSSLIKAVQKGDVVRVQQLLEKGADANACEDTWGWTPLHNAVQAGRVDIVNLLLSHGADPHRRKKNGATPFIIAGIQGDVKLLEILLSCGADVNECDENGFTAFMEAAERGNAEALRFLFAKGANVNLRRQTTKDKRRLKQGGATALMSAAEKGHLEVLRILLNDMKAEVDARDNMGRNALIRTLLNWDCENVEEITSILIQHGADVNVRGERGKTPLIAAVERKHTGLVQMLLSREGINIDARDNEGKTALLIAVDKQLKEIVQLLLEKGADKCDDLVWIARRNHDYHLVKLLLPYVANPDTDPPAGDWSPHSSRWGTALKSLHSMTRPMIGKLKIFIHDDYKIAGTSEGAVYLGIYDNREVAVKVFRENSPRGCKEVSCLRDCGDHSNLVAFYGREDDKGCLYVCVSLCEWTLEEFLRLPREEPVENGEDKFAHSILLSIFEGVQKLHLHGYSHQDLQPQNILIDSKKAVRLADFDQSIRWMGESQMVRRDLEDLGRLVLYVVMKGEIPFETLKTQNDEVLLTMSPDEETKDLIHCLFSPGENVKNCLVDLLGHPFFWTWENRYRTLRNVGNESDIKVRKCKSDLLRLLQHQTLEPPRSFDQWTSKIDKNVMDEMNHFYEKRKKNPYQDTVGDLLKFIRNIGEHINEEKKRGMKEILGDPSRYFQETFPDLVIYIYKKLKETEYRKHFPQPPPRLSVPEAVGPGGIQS

[2] = biological target: T2, 2-5A-dependent ribonuclease (Mus musculus) (UniProt Q05921); assay: Displacement of pA4[32P]pCp from mouse spleen RNase L at 1 uM; format: tissue-based
T2 sequence (whole entry): T1 sequence (Q05921 whole entry)
Method in brief: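 Competitive radiobinding using 20 µL male BALB/c mouse spleen 126 000g supernatant; oligoadenylate at 1 µM final with about 0.4 nM pA4-[32P]pCp in 25 µL. Held 60 min at 4 °C, filtered through nitrocellulose, washed with Tris pH 7.6/KCl/MgCl2/glycerol, bound radioactivity counted by scintillation. Triplicates; percent binding relative to natural pA4.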

[3] = Half life in mouse spleen at 4 degreeC; format: ADME
Method in brief: (§1)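 Oligoadenylate (2.5 nmol) mixed with 9 µL soluble mouse spleen 126 000g supernatant, kept at 4 °C. Sampled periodically: diluted with aqueous 0.1% TFA, spun 14 000g 10 min, run on C18 RP-HPLC (acetonitrile gradient in 0.1% TFA, 260 nm). Intact and degradation peaks integrated to follow degradation over time.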

Mus musculus = organism: Mus musculus; assay: Stability in mouse spleen assessed as ability to resist degradation by nuclease; format: ADME
Method in brief: as §1

Question: Which EC50 [1] does the source give for `Nc1ncnc2c1ncn2[C@@H]1O[C@H](COP(=O)(O)O[C@@H]2[C@H](O)[C@@H](COP(=O)(O)O[C@@H]3[C@H](O)[C@@H](COP(=O)(O)O[C@@H]4[C@H](O)[C@@H](COP(=O)(O)O)O[C@H]4n4cnc5c(N)ncnc54)O[C@H]3n3cnc4c(N)ncnc43)O[C@H]2n2cnc3c(N)ncnc32)[C@@H](O)[C@H]1OP(=O)(O)O` here?
Answer: Its EC50 is 0.9 nM.

Question: What about the Activity [2] of the same compound?
Answer: Its Activity is 100%.

Question: What about the half-life [3] of the same compound?
Answer: Its half-life is 10 h.

Question: Which Activity [2] does the source give for `Nc1ncnc2c1ncn2[C@@H]1O[C@H](COP(=O)(O)O)[C@H](O)[C@H]1OP(=O)(O)OC[C@H]1O[C@@H](n2cnc3c(N)ncnc32)[C@H](OP(=O)(O)OC[C@H]2O[C@@H](n3cnc4c(N)ncnc43)[C@H](OP(=O)(O)OC[C@H]3O[C@@H](n4cnc5c(N)ncnc54)[C@H](OP(=O)(O)O)[C@@H]3O)[C@@H]2O)[C@@H]1O` here?
Answer: Its Activity is 86%.

Question: With `Nc1ncnc2c1ncn2[C@@H]1O[C@H](COP(=O)(O)O[C@@H]2[C@H](O)[C@@H](COP(=O)(O)O[C@H]3[C@H](O)[C@@H](COP(=O)(O)O[C@H]4[C@H](O)[C@@H](COP(=O)(O)O)O[C@H]4n4cnc5c(N)ncnc54)O[C@H]3n3cnc4c(N)ncnc43)O[C@H]2n2cnc3c(N)ncnc32)[C@@H](O)[C@H]1OP(=O)(O)O` as the compound, how does the Activity [2] read?
Answer: Its Activity is 24%.

Question: With `Nc1ncnc2c1ncn2[C@@H]1O[C@H](COP(=O)(O)O[C@H]2[C@H](O)[C@@H](COP(=O)(O)O[C@H]3[C@H](O)[C@@H](COP(=O)(O)O)O[C@H]3n3cnc4c(N)ncnc43)O[C@H]2n2cnc3c(N)ncnc32)[C@@H](O)[C@H]1OP(=O)(O)O` as the compound, how does the Activity [2] read?
Answer: Its Activity is 0%.

Question: With `Nc1ncnc2c1ncn2[C@@H]1O[C@H](COP(=O)(O)O[C@H]2[C@H](O)[C@@H](COP(=O)(O)O[C@@H]3[C@H](O)[C@@H](COP(=O)(O)O[C@H]4[C@H](O)[C@@H](COP(=O)(O)O)O[C@H]4n4cnc5c(N)ncnc54)O[C@H]3n3cnc4c(N)ncnc43)O[C@H]2n2cnc3c(N)ncnc32)[C@@H](O)[C@H]1OP(=O)(O)O` as the compound, how does the Activity [2] read?
Answer: The Activity was 51%.

Question: Which Activity [2] does the source give for `Nc1ncnc2c1ncn2[C@@H]1O[C@H](COP(=O)(O)O[C@H]2[C@H](O)[C@@H](COP(=O)(O)O[C@H]3[C@H](O)[C@@H](COP(=O)(O)O[C@@H]4[C@H](O)[C@@H](COP(=O)(O)O)O[C@H]4n4cnc5c(N)ncnc54)O[C@H]3n3cnc4c(N)ncnc43)O[C@H]2n2cnc3c(N)ncnc32)[C@@H](O)[C@H]1OP(=O)(O)O` here?
Answer: Its Activity is 33%.

Question: With `Nc1ncnc2c1ncn2[C@@H]1O[C@H](COP(=O)(O)O[C@@H]2[C@H](O)[C@@H](COP(=O)(O)O[C@@H]3[C@H](O)[C@@H](COP(=O)(O)O)O[C@H]3n3cnc4c(N)ncnc43)O[C@H]2n2cnc3c(N)ncnc32)[C@@H](O)[C@H]1OP(=O)(O)O` as the compound, how does the Activity [2] read?
Answer: Its Activity is 39%.

Question: What does the source list for `Nc1ncnc2c1ncn2[C@@H]1O[C@H](COP(=O)(O)O[C@@H]2[C@@H](O)[C@@H](COP(=O)(O)O[C@@H]3[C@H](O)[C@@H](COP(=O)(O)O)O[C@H]3n3cnc4c(N)ncnc43)O[C@H]2n2cnc3c(N)ncnc32)[C@H](O)[C@H]1OP(=O)(O)OC[C@H]1O[C@@H](n2cnc3c(N)ncnc32)[C@H](OP(=O)(O)O)[C@@H]1O`?
Answer: EC50 [1]: 393 nM; Activity [2]: 88%

Question: With `Nc1ncnc2c1ncn2[C@@H]1O[C@H](COP(=O)(O)O)[C@H](O)[C@H]1OP(=O)(O)OC[C@H]1O[C@@H](n2cnc3c(N)ncnc32)[C@H](OP(=O)(O)OC[C@H]2O[C@@H](n3cnc4c(N)ncnc43)[C@H](OP(=O)(O)OC[C@H]3O[C@@H](n4cnc5c(N)ncnc54)[C@H](OP(=O)(O)O)[C@@H]3O)[C@H]2O)[C@H]1O` as the compound, how does the Activity [2] read?
Answer: The Activity was 43%.

Question: Which Activity [2] does the source give for `Nc1ncnc2c1ncn2[C@@H]1O[C@H](COP(=O)(O)O[C@@H]2[C@H](O)[C@@H](COP(=O)(O)O)O[C@H]2n2cnc3c(N)ncnc32)[C@H](O)[C@H]1OP(=O)(O)OC[C@H]1O[C@@H](n2cnc3c(N)ncnc32)[C@H](OP(=O)(O)O)[C@@H]1O` here?
Answer: The Activity was 41%.

Question: Which Activity [2] does the source give for `Nc1ncnc2c1ncn2[C@@H]1O[C@H](COP(=O)(O)O)[C@H](O)[C@H]1OP(=O)(O)OC[C@H]1O[C@@H](n2cnc3c(N)ncnc32)[C@H](OP(=O)(O)OC[C@H]2O[C@@H](n3cnc4c(N)ncnc43)[C@H](OP(=O)(O)O)[C@@H]2O)[C@H]1O` here?
Answer: Its Activity is 45%.

Question: For `Nc1ncnc2c1ncn2[C@@H]1O[C@H](COP(=O)(O)O[C@H]2[C@H](O)[C@@H](COP(=O)(O)O[C@@H]3[C@H](O)[C@@H](COP(=O)(O)O)O[C@H]3n3cnc4c(N)ncnc43)O[C@H]2n2cnc3c(N)ncnc32)[C@@H](O)[C@H]1OP(=O)(O)O`, which Activity [2] is on record?
Answer: Its Activity is 33%.

Question: For `Nc1ncnc2c1ncn2[C@@H]1O[C@H](COP(=O)(O)O)[C@H](O)[C@H]1OP(=O)(O)OC[C@H]1O[C@@H](n2cnc3c(N)ncnc32)[C@H](OP(=O)(O)OC[C@H]2O[C@@H](n3cnc4c(N)ncnc43)[C@H](OP(=O)(O)OC[C@H]3O[C@@H](n4cnc5c(N)ncnc54)[C@H](OP(=O)(O)O)[C@@H]3O)[C@H]2O)[C@@H]1O`, which EC50 [1] is on record?
Answer: Its EC50 is 323 nM.

Question: And the Activity [2]?
Answer: Its Activity is 93%.

Question: What about the Stability (Mus musculus) of the same compound?
Answer: The Stability was “Stable”.

Question: With `Nc1ncnc2c1ncn2[C@@H]1O[C@H](COP(=O)(O)O)[C@H](O)[C@H]1OP(=O)(O)OC[C@H]1O[C@@H](n2cnc3c(N)ncnc32)[C@H](OP(=O)(O)OC[C@H]2O[C@@H](n3cnc4c(N)ncnc43)[C@H](OP(=O)(O)OC[C@H]3O[C@@H](n4cnc5c(N)ncnc54)[C@H](OP(=O)(O)O)[C@@H]3O)[C@@H]2O)[C@H]1O` as the compound, how does the Activity [2] read?
Answer: The Activity was 51%.

Question: Which Activity [2] does the source give for `Nc1ncnc2c1ncn2[C@@H]1O[C@H](COP(=O)(O)O)[C@H](O)[C@H]1OP(=O)(O)OC[C@H]1O[C@@H](n2cnc3c(N)ncnc32)[C@H](OP(=O)(O)OC[C@H]2O[C@@H](n3cnc4c(N)ncnc43)[C@H](OP(=O)(O)O)[C@@H]2O)[C@@H]1O` here?
Answer: The Activity was 64%.

Question: With `Nc1ncnc2c1ncn2[C@@H]1O[C@H](COP(=O)(O)O[C@@H]2[C@H](O)[C@@H](COP(=O)(O)O[C@H]3[C@H](O)[C@@H](COP(=O)(O)O[C@@H]4[C@H](O)[C@@H](COP(=O)(O)O)O[C@H]4n4cnc5c(N)ncnc54)O[C@H]3n3cnc4c(N)ncnc43)O[C@H]2n2cnc3c(N)ncnc32)[C@@H](O)[C@H]1OP(=O)(O)O` as the compound, how does the Activity [2] read?
Answer: Its Activity is 37%.

Question: Which Activity [2] does the source give for `Nc1ncnc2c1ncn2[C@@H]1O[C@H](COP(=O)(O)O[C@@H]2[C@H](O)[C@@H](COP(=O)(O)O[C@H]3[C@H](O)[C@@H](COP(=O)(O)O)O[C@H]3n3cnc4c(N)ncnc43)O[C@H]2n2cnc3c(N)ncnc32)[C@@H](O)[C@H]1OP(=O)(O)O` here?
Answer: The Activity was 49%.

Question: With `Nc1ncnc2c1ncn2[C@@H]1O[C@H](COP(=O)(O)O[C@@H]2[C@H](O)[C@@H](COP(=O)(O)O)O[C@H]2n2cnc3c(N)ncnc32)[C@H](O)[C@H]1OP(=O)(O)OC[C@H]1O[C@@H](n2cnc3c(N)ncnc32)[C@H](OP(=O)(O)OC[C@H]2O[C@@H](n3cnc4c(N)ncnc43)[C@H](OP(=O)(O)O)[C@@H]2O)[C@@H]1O` as the compound, how does the Activity [2] read?
Answer: The Activity was 67%.

Question: For `Nc1ncnc2c1ncn2[C@@H]1O[C@H](COP(=O)(O)O[C@@H]2[C@H](O)[C@@H](COP(=O)(O)O[C@@H]3[C@H](O)[C@@H](COP(=O)(O)O[C@H]4[C@H](O)[C@@H](COP(=O)(O)O)O[C@H]4n4cnc5c(N)ncnc54)O[C@H]3n3cnc4c(N)ncnc43)O[C@H]2n2cnc3c(N)ncnc32)[C@@H](O)[C@H]1OP(=O)(O)O`, which Activity [2] is on record?
Answer: Its Activity is 40%.

Question: With `Nc1ncnc2c1ncn2[C@@H]1O[C@H](COP(=O)(O)O[C@H]2[C@H](O)[C@@H](COP(=O)(O)O[C@H]3[C@H](O)[C@@H](COP(=O)(O)O[C@H]4[C@H](O)[C@@H](COP(=O)(O)O)O[C@H]4n4cnc5c(N)ncnc54)O[C@H]3n3cnc4c(N)ncnc43)O[C@H]2n2cnc3c(N)ncnc32)[C@@H](O)[C@H]1OP(=O)(O)O` as the compound, how does the Activity [2] read?
Answer: The Activity was 0%.
